Legend:
Reverse transcriptase [1] = target: T1, Reverse transcriptase (Human immunodeficiency virus 1, UniProt Q9WKE8); test: Inhibition of HIV1 pNL4-3 reverse transcriptase wild type pNL4-3 by heteropolymeric DNA polymerase assay
How it was run: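 Heteropolymeric assay without ATP: plate-bound 18-mer DNA primer (~110 nM) with 50-mer 5′-A12-(GTCA)5 template (190 nM). dATP, dGTP, dCTP and BrdUTP at 1.0 μM each, in HEPES 50 mM pH 7.3, MgCl2 10 mM. RT 30–100 pM, 33°C for 180 min, then NaOH dehybridization and anti-BrdU-AP tracer read at 405 nm. IC50 from seven triphosphate concentrations; two to four runs in duplicate.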

Reverse transcriptase [2] = target: T1, Reverse transcriptase; test: Inhibition of HIV1 LAI reverse transcriptase wild type in presence of 5 mM ATP by heteropolymeric DNA polymerase assay
How it was run: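 Heteropolymeric DNA assay with 5 mM ATP added: immobilized 18-mer primer, 5′-A12-(GTCA)5 50-mer template, dATP/dGTP/dCTP/BrdUTP at 1.0 μM each, HEPES 50 mM pH 7.3, MgCl2 10 mM. RT 30–100 pM, incubated at 33°C for 180 min. NaOH strand separation, then anti-BrdU-AP detection at 405 nm. IC50 fitted from seven inhibitor concentrations; two to four runs in duplicate.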

| SMILES | IC50 (Reverse transcriptase [1]) [nM] | IC50 (Reverse transcriptase [2]) [nM] |
| --- | --- | --- |
| Nc1nc2c(c(=O)[nH]1)NCN2[C@H]1C=C[C@@H](COP(=O)(O)OP(=O)(O)OP(=O)(O)O)C1 [Carbovir-Triphosphate] | 1200 | 900 |
| C[C@@H](Cn1cnc2c(N)ncnc21)OCP(=O)(O)OP(=O)(O)OP(=O)(O)O [Tenofovir diphospahte] | 1200 | 1300 |
